Source: ChEMBL document CHEMBL5046217, “Discovery of New Imidazo[2,1-b]thiazole Derivatives as Potent Pan-RAF Inhibitors with Promising In Vitro and In Vivo Anti-melanoma Activity” (J Med Chem, 2021)

How the values were obtained:
[1] = tested on: LOX IMVI; assay: Antiproliferative activity against human LOX IMVI cells assessed as cell growth inhibition measured after 48 hrs by SRB assay
[2] = Cytotoxicity against human L132 cells assessed as cell growth inhibition incubated for 48 hrs by MTT assay; assay type: toxicity, cell-based
[3] = target: Serine/threonine-protein kinase B-raf (Homo sapiens, UniProt P15056, V600E); assay: Inhibition of human BRAF V600E mutant using myelin basic protein as substrate in presence of [gamma-33P]ATP incubated for 40 mins by scintillation counting method
Sequence of Serine/threonine-protein kinase B-raf (Homo sapiens, UniProt P15056, V600E) (P15056 2-766 V600E limits assumed): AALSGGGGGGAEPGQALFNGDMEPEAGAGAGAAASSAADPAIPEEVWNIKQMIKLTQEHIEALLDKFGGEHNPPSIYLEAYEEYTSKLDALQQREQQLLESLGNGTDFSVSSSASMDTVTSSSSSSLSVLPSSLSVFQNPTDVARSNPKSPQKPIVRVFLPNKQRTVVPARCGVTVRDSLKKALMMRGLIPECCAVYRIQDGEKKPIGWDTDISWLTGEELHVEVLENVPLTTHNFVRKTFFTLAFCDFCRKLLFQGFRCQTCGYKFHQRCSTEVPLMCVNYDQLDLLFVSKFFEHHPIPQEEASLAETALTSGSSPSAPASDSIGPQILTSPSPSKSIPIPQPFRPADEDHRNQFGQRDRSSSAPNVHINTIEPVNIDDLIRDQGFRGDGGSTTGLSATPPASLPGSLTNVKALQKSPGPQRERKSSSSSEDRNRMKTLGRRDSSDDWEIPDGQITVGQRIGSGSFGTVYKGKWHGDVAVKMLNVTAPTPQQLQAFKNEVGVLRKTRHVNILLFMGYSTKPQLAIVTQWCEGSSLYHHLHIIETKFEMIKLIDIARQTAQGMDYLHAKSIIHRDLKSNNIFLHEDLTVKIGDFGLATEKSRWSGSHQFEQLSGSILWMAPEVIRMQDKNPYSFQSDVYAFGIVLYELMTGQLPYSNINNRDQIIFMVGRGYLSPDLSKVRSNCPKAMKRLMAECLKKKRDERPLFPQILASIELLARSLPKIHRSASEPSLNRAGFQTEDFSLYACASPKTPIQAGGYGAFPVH
Summary of the method: (§1)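 Radiometric kinase assay run at Reaction Biology. Kinase (5−10 mU) in 25 mM Tris pH 7.5, 0.02 mM EGTA, 10 mM magnesium acetate with 0.66 mg/mL myelin basic protein and [γ-33P]ATP at 1 μM ATP. Reaction started with Mg-ATP and run 40 min at room temperature, then stopped with 3% phosphoric acid. Spotted on P30 filtermat, washed, scintillation counted.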

[4] = tested on: Panel melanoma (Carcinoma cell lines); assay: Antiproliferative activity against human Panel melanoma (Carcinoma cell lines) assessed as cell growth inhibition measured after 48 hrs by SRB assay
[5] = tested on: Panel CNS (Carcinoma cell lines); assay: Antiproliferative activity against human Panel CNS (Carcinoma cell lines) assessed as cell growth inhibition measured after 48 hrs by SRB assay
[6] = tested on: MDA-MB-435; assay: Antiproliferative activity against human MDA-MB-435 cells assessed as cell growth inhibition measured after 48 hrs by SRB assay; conditions: MDA-MB-435, 48 h
[7] = tested on: Panel colon (Carcinoma cell lines); assay: Antiproliferative activity against human Panel colon (Carcinoma cell lines) assessed as cell growth inhibition measured after 48 hrs by SRB assay
[8] = tested on: Panel prostate (Carcinoma cell lines); assay: Antiproliferative activity against human Panel prostate (Carcinoma cell lines) assessed as cell growth inhibition measured after 48 hrs by SRB assay
[9] = tested on: Panel ovarian (Carcinoma cell lines); assay: Antiproliferative activity against human Panel ovarian (Carcinoma cell lines) assessed as cell growth inhibition measured after 48 hrs by SRB assay
[10] = tested on: SK-MEL-5; assay: Antiproliferative activity against human SK-MEL-5 cells assessed as cell growth inhibition measured after 48 hrs by SRB assay; conditions: SK-MEL-5, 48 h
[11] = tested on: Panel leukemia (Carcinoma cell lines); assay: Antiproliferative activity against human Panel leukemia (Carcinoma cell lines) assessed as cell growth inhibition measured after 48 hrs by SRB assay
[12] = tested on: Malme-3M; assay: Antiproliferative activity against human Malme-3M cells assessed as total growth inhibition measured after 48 hrs by SRB assay
[13] = tested on: UACC-257; assay: Antiproliferative activity against human UACC-257 cells assessed as total growth inhibition measured after 48 hrs by SRB assay; conditions: UACC-257, 48 h
[14] = tested on: SK-MEL-5; assay: Antiproliferative activity against human SK-MEL-5 cells assessed as total growth inhibition measured after 48 hrs by SRB assay; conditions: SK-MEL-5, 48 h
[15] = tested on: M14; assay: Antiproliferative activity against human M14 cells assessed as cell growth inhibition measured after 48 hrs by SRB assay; conditions: M14, 48 h
[16] = tested on: SK-MEL-28; assay: Antiproliferative activity against human SK-MEL-28 cells assessed as cell growth inhibition measured after 48 hrs by SRB assay; conditions: SK-MEL-28, 48 h
[17] = tested on: Panel melanoma (Carcinoma cell lines); assay: cells; conditions: Homo sapiens, 48 h, read-out: INH
[18] = tested on: UACC-257; assay: Antiproliferative activity against human UACC-257 cells assessed as cell growth inhibition measured after 48 hrs by SRB assay; conditions: UACC-257, 48 h
[19] = tested on: MDA-MB-435; assay: Antiproliferative activity against human MDA-MB-435 cells assessed as total growth inhibition measured after 48 hrs by SRB assay; conditions: MDA-MB-435, 48 h
[20] = in vitro; conditions: human, BJ cells and Malme-3M cells
[21] = tested on: SK-MEL-2; assay: Antiproliferative activity against human SK-MEL-2 cells assessed as total growth inhibition measured after 48 hrs by SRB assay; conditions: SK-MEL-2, 48 h
[22] = target: RAF proto-oncogene serine/threonine-protein kinase (Homo sapiens, UniProt P04049); assay: Inhibition of human wild type CRAF using myelin basic protein as substrate in presence of [gamma-33P]ATP incubated for 40 mins by scintillation counting method
[23] = tested on: LOX IMVI; assay: Antiproliferative activity against human LOX IMVI cells assessed as total growth inhibition measured after 48 hrs by SRB assay
[24] = tested on: Malme-3M; assay: Antiproliferative activity against human Malme-3M cells assessed as cell growth inhibition measured after 48 hrs by SRB assay
[25] = target: Serine/threonine-protein kinase B-raf (Homo sapiens, UniProt P15056); assay: Inhibition of human wild type BRAF using myelin basic protein as substrate in presence of [gamma-33P]ATP incubated for 40 mins by scintillation counting method; summary of the method: as §1
Sequence of Serine/threonine-protein kinase B-raf (Homo sapiens, UniProt P15056) (P15056 whole entry): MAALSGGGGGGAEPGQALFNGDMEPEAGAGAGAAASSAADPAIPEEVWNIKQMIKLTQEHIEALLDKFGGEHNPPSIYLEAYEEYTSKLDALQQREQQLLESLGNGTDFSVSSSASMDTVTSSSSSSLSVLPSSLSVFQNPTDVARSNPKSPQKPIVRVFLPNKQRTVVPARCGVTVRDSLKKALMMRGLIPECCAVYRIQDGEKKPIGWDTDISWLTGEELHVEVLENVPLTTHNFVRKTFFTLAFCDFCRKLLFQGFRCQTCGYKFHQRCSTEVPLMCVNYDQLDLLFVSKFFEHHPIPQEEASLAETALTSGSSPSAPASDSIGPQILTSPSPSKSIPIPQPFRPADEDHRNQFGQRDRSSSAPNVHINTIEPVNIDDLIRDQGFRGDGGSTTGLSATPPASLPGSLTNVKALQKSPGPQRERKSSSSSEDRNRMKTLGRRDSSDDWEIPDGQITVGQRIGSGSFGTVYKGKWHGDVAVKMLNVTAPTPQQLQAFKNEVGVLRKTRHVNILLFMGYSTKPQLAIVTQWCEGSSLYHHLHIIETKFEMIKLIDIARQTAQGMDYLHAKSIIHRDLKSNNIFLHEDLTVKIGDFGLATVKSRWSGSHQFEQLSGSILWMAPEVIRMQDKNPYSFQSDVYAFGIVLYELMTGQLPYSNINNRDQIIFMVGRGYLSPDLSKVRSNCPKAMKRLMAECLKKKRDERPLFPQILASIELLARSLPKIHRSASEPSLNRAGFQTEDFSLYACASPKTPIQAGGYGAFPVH

[26] = tested on: UACC-62; assay: Antiproliferative activity against human UACC-62 cells assessed as cell growth inhibition measured after 48 hrs by SRB assay; conditions: UACC-62, 48 h
[27] = tested on: UACC-62; assay: Antiproliferative activity against human UACC-62 cells assessed as total growth inhibition measured after 48 hrs by SRB assay; conditions: UACC-62, 48 h
[28] = tested on: M14; assay: Antiproliferative activity against human M14 cells assessed as total growth inhibition measured after 48 hrs by SRB assay; conditions: M14, 48 h
[29] = tested on: SK-MEL-28; assay: Antiproliferative activity against human SK-MEL-28 cells assessed as total growth inhibition measured after 48 hrs by SRB assay; conditions: SK-MEL-28, 48 h
[30] = tested on: NSCLC; assay: Antiproliferative activity against human NSCLC cell line assessed as cell growth inhibition measured after 48 hrs by SRB assay
[31] = tested on: Panel breast (Carcinoma cell lines); assay: Antiproliferative activity against human Panel breast (Carcinoma cell lines) assessed as cell growth inhibition measured after 48 hrs by SRB assay
[32] = Cytotoxicity against human BJ cells assessed as cell growth inhibition incubated for 48 hrs by MTT assay; assay type: toxicity, cell-based
Summary of the method: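 BJ1 normal skin fibroblasts were seeded at 10 × 10³ cells/well with compound in triplicate wells and grown in DMEM-F12 at 37 °C, 5% CO₂, across an eight-point dilution series. Growth inhibition was calculated as (1 − T/C) × 100, and IC50 was taken from the dose–response curve.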

[33] = tested on: Panel renal (Carcinoma cell lines); assay: Antiproliferative activity against human Panel renal (Carcinoma cell lines) assessed as cell growth inhibition measured after 48 hrs by SRB assay
[34] = tested on: SK-MEL-2; assay: Antiproliferative activity against human SK-MEL-2 cells assessed as cell growth inhibition measured after 48 hrs by SRB assay; conditions: SK-MEL-2, 48 h
[35] = target: Fibroblast growth factor receptor 1 (Homo sapiens, UniProt P11362); assay: Inhibition of FGFR1 (unknown origin) incubated for 1 hr by qPCR analysis
[36] = target: Mitogen-activated protein kinase 8 (Homo sapiens, UniProt P45983); assay: Inhibition of MAPK8 (unknown origin) incubated for 1 hr by qPCR analysis
Sequence of Mitogen-activated protein kinase 8 (P45983 whole entry): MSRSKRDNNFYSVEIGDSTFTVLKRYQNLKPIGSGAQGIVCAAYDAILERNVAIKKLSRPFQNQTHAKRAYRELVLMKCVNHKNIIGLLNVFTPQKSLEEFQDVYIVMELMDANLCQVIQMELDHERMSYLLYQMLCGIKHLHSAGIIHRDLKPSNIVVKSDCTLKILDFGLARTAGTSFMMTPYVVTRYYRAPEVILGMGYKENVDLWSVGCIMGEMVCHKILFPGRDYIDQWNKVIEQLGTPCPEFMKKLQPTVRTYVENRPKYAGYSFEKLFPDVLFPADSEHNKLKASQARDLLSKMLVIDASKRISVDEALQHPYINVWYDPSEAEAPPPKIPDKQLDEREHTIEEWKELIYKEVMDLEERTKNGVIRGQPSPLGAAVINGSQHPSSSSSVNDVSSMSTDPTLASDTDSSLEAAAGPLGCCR
Summary of the method: (§2)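 Competition binding assay. Kinases were either T7-phage-tagged (grown in an E. coli BL21-derived host) or expressed in HEK-293 cells and DNA-tagged. […] Bound kinase was eluted with non-biotinylated ligand and quantified by qPCR.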

[37] = target: Serine/threonine-protein kinase/endoribonuclease IRE1 (Homo sapiens, UniProt O75460); assay: Inhibition of ERN1 (unknown origin) incubated for 1 hr by qPCR analysis; summary of the method: as §2
[38] = target: Homeodomain-interacting protein kinase 1 (Homo sapiens, UniProt Q86Z02); assay: Inhibition of HIPK1 (unknown origin) incubated for 1 hr by qPCR analysis; summary of the method: as §2
Sequence of Homeodomain-interacting protein kinase 1 (Q86Z02 whole entry): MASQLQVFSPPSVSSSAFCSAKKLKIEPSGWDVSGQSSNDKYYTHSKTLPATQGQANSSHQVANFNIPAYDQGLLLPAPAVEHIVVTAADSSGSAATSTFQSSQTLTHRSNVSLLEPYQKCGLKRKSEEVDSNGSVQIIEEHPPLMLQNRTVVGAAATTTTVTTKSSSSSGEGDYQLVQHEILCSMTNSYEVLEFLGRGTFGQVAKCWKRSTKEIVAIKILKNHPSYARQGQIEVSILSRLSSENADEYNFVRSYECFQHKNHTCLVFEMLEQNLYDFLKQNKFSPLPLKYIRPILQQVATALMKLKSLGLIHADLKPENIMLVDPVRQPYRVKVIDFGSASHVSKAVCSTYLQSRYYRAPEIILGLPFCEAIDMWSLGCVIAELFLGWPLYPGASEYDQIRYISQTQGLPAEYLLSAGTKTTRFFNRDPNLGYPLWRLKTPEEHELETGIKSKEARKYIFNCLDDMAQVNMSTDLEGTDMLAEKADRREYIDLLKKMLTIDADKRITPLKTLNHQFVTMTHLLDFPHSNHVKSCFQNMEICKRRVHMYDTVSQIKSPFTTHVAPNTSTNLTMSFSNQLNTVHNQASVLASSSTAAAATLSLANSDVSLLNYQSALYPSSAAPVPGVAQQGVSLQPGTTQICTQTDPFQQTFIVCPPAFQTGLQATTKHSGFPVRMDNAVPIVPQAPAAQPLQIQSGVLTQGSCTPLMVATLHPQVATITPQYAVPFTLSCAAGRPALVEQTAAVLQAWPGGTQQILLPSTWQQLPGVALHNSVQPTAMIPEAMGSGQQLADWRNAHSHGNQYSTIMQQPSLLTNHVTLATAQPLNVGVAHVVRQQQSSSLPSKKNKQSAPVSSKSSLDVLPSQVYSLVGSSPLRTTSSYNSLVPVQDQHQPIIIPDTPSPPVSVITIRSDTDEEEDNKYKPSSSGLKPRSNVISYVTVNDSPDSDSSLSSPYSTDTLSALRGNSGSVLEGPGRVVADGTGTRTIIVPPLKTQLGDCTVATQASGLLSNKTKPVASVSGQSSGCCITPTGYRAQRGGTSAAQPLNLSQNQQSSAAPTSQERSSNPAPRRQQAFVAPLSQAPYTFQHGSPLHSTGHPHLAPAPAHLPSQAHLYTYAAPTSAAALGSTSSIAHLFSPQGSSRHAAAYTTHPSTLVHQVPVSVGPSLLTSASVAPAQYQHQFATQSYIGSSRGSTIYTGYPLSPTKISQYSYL

[39] = target: Mitogen-activated protein kinase kinase kinase 20 (Homo sapiens, UniProt Q9NYL2); assay: Inhibition of ZAK (unknown origin) incubated for 1 hr by qPCR analysis; summary of the method: as §2
Sequence of Mitogen-activated protein kinase kinase kinase 20 (Q9NYL2 whole entry): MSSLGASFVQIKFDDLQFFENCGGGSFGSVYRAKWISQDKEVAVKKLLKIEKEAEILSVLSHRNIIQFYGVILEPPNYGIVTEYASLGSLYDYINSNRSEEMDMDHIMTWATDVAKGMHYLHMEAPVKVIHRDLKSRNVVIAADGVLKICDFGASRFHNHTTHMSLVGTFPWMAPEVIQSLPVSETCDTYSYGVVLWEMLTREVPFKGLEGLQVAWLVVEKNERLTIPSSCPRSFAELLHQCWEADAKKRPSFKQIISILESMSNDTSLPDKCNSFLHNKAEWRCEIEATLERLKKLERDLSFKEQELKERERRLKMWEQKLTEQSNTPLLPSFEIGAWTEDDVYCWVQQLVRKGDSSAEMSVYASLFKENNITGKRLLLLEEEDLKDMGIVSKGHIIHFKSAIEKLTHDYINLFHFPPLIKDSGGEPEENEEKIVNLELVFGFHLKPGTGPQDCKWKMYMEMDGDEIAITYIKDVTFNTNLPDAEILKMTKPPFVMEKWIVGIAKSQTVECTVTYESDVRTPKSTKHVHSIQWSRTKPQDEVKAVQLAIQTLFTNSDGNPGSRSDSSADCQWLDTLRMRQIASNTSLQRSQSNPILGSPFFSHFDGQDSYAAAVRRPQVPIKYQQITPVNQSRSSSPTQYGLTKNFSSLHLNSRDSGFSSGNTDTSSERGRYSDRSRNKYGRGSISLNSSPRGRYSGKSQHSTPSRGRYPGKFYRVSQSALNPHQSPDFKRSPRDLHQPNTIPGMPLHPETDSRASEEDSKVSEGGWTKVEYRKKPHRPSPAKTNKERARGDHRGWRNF

[40] = target: Mitogen-activated protein kinase 11 (Homo sapiens, UniProt Q15759); assay: Inhibition of MAPK11 (unknown origin) incubated for 1 hr by qPCR analysis; summary of the method: as §2
Sequence of Mitogen-activated protein kinase 11 (Q15759 whole entry): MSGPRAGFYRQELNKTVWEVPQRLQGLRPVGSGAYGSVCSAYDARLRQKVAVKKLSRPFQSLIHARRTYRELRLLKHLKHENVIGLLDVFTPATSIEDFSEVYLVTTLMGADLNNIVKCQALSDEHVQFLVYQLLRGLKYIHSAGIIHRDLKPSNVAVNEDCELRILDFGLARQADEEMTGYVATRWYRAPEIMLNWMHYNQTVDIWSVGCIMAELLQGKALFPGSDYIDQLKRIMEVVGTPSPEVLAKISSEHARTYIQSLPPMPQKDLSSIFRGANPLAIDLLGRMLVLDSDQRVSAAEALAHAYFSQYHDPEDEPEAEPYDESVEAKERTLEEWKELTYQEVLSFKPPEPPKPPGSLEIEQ

[41] = target: T1, Receptor-type tyrosine-protein kinase FLT3 (Homo sapiens, UniProt P36888); assay: Inhibition of FLT3 (unknown origin) incubated for 1 hr by qPCR analysis; summary of the method: as §2
T1 sequence (P36888 whole entry): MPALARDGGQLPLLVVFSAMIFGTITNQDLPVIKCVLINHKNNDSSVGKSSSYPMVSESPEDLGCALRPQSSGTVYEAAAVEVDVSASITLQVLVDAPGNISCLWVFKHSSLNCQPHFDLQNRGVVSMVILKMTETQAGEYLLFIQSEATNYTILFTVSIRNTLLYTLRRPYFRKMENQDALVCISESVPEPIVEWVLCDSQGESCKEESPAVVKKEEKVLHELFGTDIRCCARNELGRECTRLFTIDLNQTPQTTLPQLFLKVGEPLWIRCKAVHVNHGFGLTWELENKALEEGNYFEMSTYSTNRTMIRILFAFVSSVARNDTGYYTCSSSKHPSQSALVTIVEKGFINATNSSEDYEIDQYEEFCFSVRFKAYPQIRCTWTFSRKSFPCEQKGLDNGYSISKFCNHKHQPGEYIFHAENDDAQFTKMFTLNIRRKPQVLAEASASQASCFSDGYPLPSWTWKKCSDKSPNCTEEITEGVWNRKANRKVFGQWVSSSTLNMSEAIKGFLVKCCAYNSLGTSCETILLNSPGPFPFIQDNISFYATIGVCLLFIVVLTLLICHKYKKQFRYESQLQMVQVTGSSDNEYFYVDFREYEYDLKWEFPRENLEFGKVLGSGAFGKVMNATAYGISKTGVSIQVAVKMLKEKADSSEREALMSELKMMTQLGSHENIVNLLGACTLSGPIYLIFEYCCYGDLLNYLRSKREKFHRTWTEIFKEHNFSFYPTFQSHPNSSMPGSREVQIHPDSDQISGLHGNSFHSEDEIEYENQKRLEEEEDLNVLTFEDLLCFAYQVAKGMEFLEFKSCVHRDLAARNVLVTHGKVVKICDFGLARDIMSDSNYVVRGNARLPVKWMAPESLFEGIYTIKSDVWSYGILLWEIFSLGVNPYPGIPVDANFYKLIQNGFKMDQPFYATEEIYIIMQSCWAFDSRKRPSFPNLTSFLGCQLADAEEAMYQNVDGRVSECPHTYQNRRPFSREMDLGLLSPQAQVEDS

[42] = target: Mitogen-activated protein kinase 14 (Homo sapiens, UniProt Q16539); assay: Inhibition of MAPK14 (unknown origin) incubated for 1 hr by qPCR analysis; summary of the method: as §2
Sequence of Mitogen-activated protein kinase 14 (Q16539 whole entry): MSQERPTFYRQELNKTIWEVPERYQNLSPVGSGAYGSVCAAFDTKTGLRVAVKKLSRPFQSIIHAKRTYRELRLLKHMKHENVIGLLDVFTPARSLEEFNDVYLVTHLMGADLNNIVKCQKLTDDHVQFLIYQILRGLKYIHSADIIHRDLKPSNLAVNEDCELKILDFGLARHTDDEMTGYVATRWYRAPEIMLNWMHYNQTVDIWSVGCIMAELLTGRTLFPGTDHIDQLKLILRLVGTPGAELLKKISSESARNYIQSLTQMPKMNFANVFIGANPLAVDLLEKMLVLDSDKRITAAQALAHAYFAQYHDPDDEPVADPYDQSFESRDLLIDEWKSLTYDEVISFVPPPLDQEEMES

[43] = target: Tyrosine-protein kinase ABL1 (Homo sapiens, UniProt P00519); assay: Inhibition of ABL1 (unknown origin) incubated for 1 hr by qPCR analysis
[44] = tested on: Panel colon (Carcinoma cell lines); assay: cells; conditions: Homo sapiens, 48 h, read-out: INH

CN1CCCN(CCNc2nccc(-c3c(-c4cccc(O)c4)nc4sccn34)n2)S1(=O)=O
IC50 [1]: 4.36 µM
IC50 at 48 h [2]: 93.6 µM
IC50 [3]: 0.00377 µM
IC50 [4]: 1.79 µM
IC50 [5]: 16.4 µM
IC50 [6]: 0.49 µM
IC50 [7]: 8.08 µM
IC50 [8]: 11.6 µM
IC50 [9]: 12.1 µM
IC50 [10]: 0.348 µM
IC50 [11]: 11.9 µM
TGI [12]: 0.408 µM
TGI [13]: > 100 µM
TGI [14]: 10.3 µM
IC50 [15]: 0.174 µM
IC50 [16]: 0.24 µM
inhibition at 10 µM [17]: 84.8%
IC50 [18]: 8.21 µM
TGI [19]: 51.6 µM
selectivity ratio [20]: 2100
TGI [21]: 7.36 µM
IC50 [22]: 0.00196 µM
TGI [23]: 28.2 µM
IC50 [24]: 0.036 µM
IC50 [25]: 0.00633 µM
IC50 [26]: 0.058 µM
TGI [27]: 3.14 µM
TGI [28]: 12.9 µM
TGI [29]: 52 µM
IC50 [30]: 13.6 µM
IC50 [31]: 11.9 µM
IC50 at 48 h [32]: 75.6 µM
IC50 [33]: 5.98 µM
IC50 [34]: 2.26 µM

COc1cccc(-c2nc3sccn3c2-c2ccnc(NCCCNS(=O)(=O)c3cccc(F)c3)n2)c1
IC50 [3]: 0.102 µM
IC50 [35]: 11.8 µM
IC50 [36]: 0.36 µM
IC50 [37]: 15.6 µM
IC50 [38]: 3.84 µM
IC50 [39]: 11.3 µM
IC50 [40]: 0.095 µM
IC50 [41]: 2.98 µM
IC50 [42]: 0.088 µM
IC50 [22]: 0.111 µM
IC50 [25]: 0.526 µM

O=S(=O)(NCCNc1nccc(-c2c(-c3cccc(O)c3)nc3sccn23)n1)c1ccc(F)cc1
IC50 [36]: 1.35 µM
IC50 [37]: 9.54 µM
IC50 [38]: 5.13 µM
IC50 [39]: 7.58 µM
IC50 [40]: 1.21 µM
IC50 [43]: 10.4 µM
IC50 [41]: 1.99 µM
IC50 [42]: 2.01 µM
IC50 [22]: 0.006 µM
IC50 [25]: 0.0027 µM

COc1cccc(-c2nc3sccn3c2-c2ccnc(NCCNS(=O)(=O)c3ccc4ccccc4c3)n2)c1
IC50 [3]: 0.169 µM
IC50 [22]: 0.19 µM
IC50 [25]: 0.921 µM
inhibition at 10 µM [44]: 83.1%

COc1ccc(-c2nc3sccn3c2-c2ccnc(NCCNS(=O)(=O)c3ccc(C)cc3)n2)cc1
IC50 at 48 h [2]: 466 µM
IC50 [3]: 26.6 µM
IC50 [22]: 21.3 µM
IC50 [25]: 19.3 µM
IC50 at 48 h [32]: 126 µM

CC1(C)CN(CCNc2nccc(-c3c(-c4cccc(O)c4)nc4sccn34)n2)S(=O)(=O)N1
IC50 [3]: 0.00635 µM
inhibition at 10 µM [17]: 79.7%
IC50 [22]: 0.00426 µM
IC50 [25]: 0.0103 µM

COc1cccc(-c2nc3sccn3c2-c2ccnc(NCCNS(=O)(=O)c3ccc(C(F)(F)F)cc3)n2)c1
IC50 [35]: 15.6 µM
IC50 [36]: 0.42 µM
IC50 [37]: > 20 µM
IC50 [38]: 4.58 µM
IC50 [39]: 8.11 µM
IC50 [40]: 0.12 µM
IC50 [41]: 2.17 µM
IC50 [42]: 0.098 µM
IC50 [22]: 0.142 µM
